Laboratory results reported in ChEMBL document CHEMBL1949523, “Synthesis and evaluation of aza-peptidyl inhibitors of the lysosomal asparaginyl endopeptidase, legumain” (Bioorg Med Chem Lett, 2012).
Active and inactive are the calls of the source. The calls are words filed in the database; no cut-off is given here.

What was measured:
[1] = Inhibition of cathepsin L using Cbz-Phe-Arg-AMC as substrate measured every 30 secs for 2.5 hrs by fluorimetry
Legumain = target: T1, Legumain (Mus musculus, UniProt O89017); test: Inhibition of mouse recombinant legumain using Cbz-Ala-Ala-Asn-AMC as substrate measured every 30 secs for 2.5 hrs by fluorimetry
T1 sequence (O89017 whole entry): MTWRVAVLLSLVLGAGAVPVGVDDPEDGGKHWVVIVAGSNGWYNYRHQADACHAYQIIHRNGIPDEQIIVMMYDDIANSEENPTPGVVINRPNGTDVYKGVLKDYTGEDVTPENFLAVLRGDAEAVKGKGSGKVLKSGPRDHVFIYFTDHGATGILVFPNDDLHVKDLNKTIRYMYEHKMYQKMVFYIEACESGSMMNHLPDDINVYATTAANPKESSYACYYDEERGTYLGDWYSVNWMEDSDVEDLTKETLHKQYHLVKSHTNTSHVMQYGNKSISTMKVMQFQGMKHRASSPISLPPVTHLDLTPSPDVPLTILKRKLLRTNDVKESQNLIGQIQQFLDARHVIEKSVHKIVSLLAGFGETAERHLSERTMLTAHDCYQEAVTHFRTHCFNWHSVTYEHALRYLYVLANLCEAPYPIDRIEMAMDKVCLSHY

[2] = target: Cathepsin B (Mus musculus) (UniProt P10605); test: Binding affinity to cathepsin B in mouse RAW264.7 cells at 10 uM after 60 mins by SDS-PAGE analysis; format: cell-based
Chain of Cathepsin B (Mus musculus) (P10605 80-333 limits assumed): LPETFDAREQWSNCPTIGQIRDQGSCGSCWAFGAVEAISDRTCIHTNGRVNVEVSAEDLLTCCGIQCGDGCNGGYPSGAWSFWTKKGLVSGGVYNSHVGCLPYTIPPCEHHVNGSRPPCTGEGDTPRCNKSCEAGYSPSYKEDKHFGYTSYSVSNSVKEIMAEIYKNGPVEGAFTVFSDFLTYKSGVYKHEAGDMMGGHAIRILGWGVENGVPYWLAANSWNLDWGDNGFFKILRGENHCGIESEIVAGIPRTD
In short: (§1)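 RAW 264.7 macrophages incubated with Cy5-labeled probes for 60 min across a concentration range. Cells lysed hypotonically, labeled proteins resolved on 12.5% SDS-PAGE, detected by in-gel fluorescence scanning.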

[3] = target: T2, Pro-cathepsin H (Mus musculus) (UniProt P49935); test: Binding affinity to cathepsin H in mouse RAW264.7 cells at 10 uM after 60 mins by SDS-PAGE analysis; format: cell-based; in short: as §1
T2 sequence (whole entry): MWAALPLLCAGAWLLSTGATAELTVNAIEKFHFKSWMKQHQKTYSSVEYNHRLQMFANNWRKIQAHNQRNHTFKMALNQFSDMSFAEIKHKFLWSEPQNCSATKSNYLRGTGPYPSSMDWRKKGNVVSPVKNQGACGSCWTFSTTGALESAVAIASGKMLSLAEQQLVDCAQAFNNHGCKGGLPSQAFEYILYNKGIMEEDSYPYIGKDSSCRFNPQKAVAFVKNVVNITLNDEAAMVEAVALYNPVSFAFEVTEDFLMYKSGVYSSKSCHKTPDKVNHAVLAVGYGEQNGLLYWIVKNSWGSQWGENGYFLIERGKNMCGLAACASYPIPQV

Legumain (Mus musculus) = target: T3, Legumain (Mus musculus) (UniProt O89017); test: Binding affinity to legumain in mouse RAW264.7 cells at 0.1 to 10 uM after 60 mins by SDS-PAGE analysis; format: cell-based; in short: as §1
T3 sequence (whole entry): T1 sequence (O89017 whole entry)

Row | Compound | IC50 [1] [µM] | IC50 (Legumain) [µM] | other results
1 | CCOC(=O)C1OC1C(=O)N(CC(N)=O)NC(=O)[C@@H]1CCCN1C(=O)C1(NC(C)=O)CC1 (some centres not stated) | 106 | 0.0044 | –
2 | C/C=C(\NC(C)=O)C(=O)N1CCC[C@H]1C(=O)NN(CC(N)=O)C(=O)/C=C/C(=O)OCC | – | 0.141 | –
3 | CCOC(=O)/C=C/C(=O)N(CC(N)=O)NC(=O)[C@@H]1CCCN1C(=O)C(C)(C)NC(C)=O | – | 0.198 | –
4 | CCOC(=O)/C=C/C(=O)N(CC(N)=O)NC(=O)[C@@H]1CCCN1C(=O)c1ccc(CNC(C)=O)cc1 | – | 0.267 | –
5 | CCOC(=O)/C=C/C(=O)N(CC(N)=O)NC(=O)[C@@H]1CCCN1C(=O)[C@@H]1Cc2ccccc2CN1C(C)=O | – | > 1 | –
6 | CCOC(=O)/C=C/C(=O)N(CC(N)=O)NC(=O)[C@@H]1CCCN1C(=O)C(NC(C)=O)=C(C)C | – | 0.148 | –
7 | CCOC(=O)C1OC1C(=O)N(CC(N)=O)NC(=O)[C@@H]1CCCN1C(=O)CCCCCNC(=O)CCCCCN1/C(=C/C=C/C=C/C2=[N+](CC)c3ccc(S(=O)(=O)O)cc3C2(C)C)C(C)(C)c2cc(S(=O)(=O)[O-])ccc21 (some centres not stated) | – | – | Activity [2]: Active; Activity [3]: Active; Activity (Legumain (Mus musculus)): Active
8 | CCOC(=O)/C=C/C(=O)N(CC(N)=O)NC(=O)[C@@H]1CCCN1C(=O)C1(NC(C)=O)CC1 | > 1000 | 0.0093 | –
9 | CCOC(=O)/C=C/C(=O)N(CC(N)=O)NC(=O)[C@@H]1CCCN1C(=O)[C@H](CC)NC(C)=O | 964 | 0.0065 | –
10 | CCOC(=O)/C=C/C(=O)N(CC(N)=O)NC(=O)[C@@H]1CCCN1C(=O)c1cccc(NC(C)=O)c1 | – | > 1 | –
11 | CCOC(=O)/C=C/C(=O)N(CC(N)=O)NC(=O)[C@@H]1CCCN1C(=O)[C@H]1CSCN1C(C)=O | – | 0.167 | –
12 | C#CC[C@H](NC(C)=O)C(=O)N1CCC[C@H]1C(=O)NN(CC(N)=O)C(=O)C1OC1C(=O)OCC (some centres not stated) | 358 | 0.0086 | –
13 | CCOC(=O)/C=C/C(=O)N(CC(N)=O)NC(=O)[C@@H]1CCCN1C(C)=O | > 1000 | 0.0083 | –
14 | C#CC[C@H](NC(C)=O)C(=O)N1CCC[C@H]1C(=O)NN(CC(N)=O)C(=O)/C=C/C(=O)OCC | 855 | 0.017 | –
15 | CCOC(=O)C1OC1C(=O)N(CC(N)=O)NC(=O)[C@@H]1CCCN1C(=O)[C@H](CC)NC(C)=O (some centres not stated) | 890 | 0.0081 | –
16 | CCOC(=O)/C=C/C(=O)N(CC(N)=O)NC(=O)[C@@H]1CCCN1C(=O)CCCCCNC(=O)CCCCCN1/C(=C/C=C/C=C/CC2=[N+](CC)c3ccc(S(=O)(=O)O)cc3C2(C)C)C(C)(C)c2cc(S(=O)(=O)[O-])ccc21 | – | – | Activity (Legumain (Mus musculus)): Active
17 | CCOC(=O)[C@@H]1O[C@H]1C(=O)N(CC(N)=O)NC(=O)[C@@H]1CCCN1C(=O)C1(NC(=O)CCCCCNC(=O)CCCCCN2/C(=C/C=C/C=C/C3=[N+](CC)c4ccc(S(=O)(=O)O)cc4C3(C)C)C(C)(C)c3cc(S(=O)(=O)[O-])ccc32)CC1 | – | – | Activity [2]: Active; Activity [3]: Active; Activity (Legumain (Mus musculus)): Active
18 | CCOC(=O)C1OC1C(=O)N(CC(N)=O)NC(=O)[C@@H]1CCCN1C(C)=O (some centres not stated) | 370 | 0.0093 | –
19 | CCOC(=O)/C=C/C(=O)N(CC(N)=O)NC(=O)[C@@H]1CCCN1C(=O)[C@H](Cc1ccc(O)c([N+](=O)[O-])c1)NC(C)=O | – | > 1 | –
20 | CCOC(=O)/C=C/C(=O)N(CC(N)=O)NC(=O)[C@@H]1CCCN1C(=O)[C@H](CC)NC(=O)CCCCCNC(=O)CCCCCN1/C(=C/C=C/C=C/C2=[N+](CC)c3ccc(S(=O)(=O)O)cc3C2(C)C)C(C)(C)c2cc(S(=O)(=O)[O-])ccc21 | – | – | Activity (Legumain (Mus musculus)): Active
